Here are results for 26 compounds from ChEMBL document CHEMBL2413000, “Control of the intracellular levels of prostaglandin E₂ through inhibition of the 15-hydroxyprostaglandin dehydrogenase for wound healing” (Bioorg Med Chem, 2013).

Activity calls are given as the source filed them. The calls are words filed in the database; no cut-off is given here.

The IC50 is the concentration at which inhibition is half-maximal.

One test addresses T1, 15-hydroxyprostaglandin dehydrogenase [NAD(+)] (Homo sapiens) (UniProt P15428).
T1 sequence (whole entry): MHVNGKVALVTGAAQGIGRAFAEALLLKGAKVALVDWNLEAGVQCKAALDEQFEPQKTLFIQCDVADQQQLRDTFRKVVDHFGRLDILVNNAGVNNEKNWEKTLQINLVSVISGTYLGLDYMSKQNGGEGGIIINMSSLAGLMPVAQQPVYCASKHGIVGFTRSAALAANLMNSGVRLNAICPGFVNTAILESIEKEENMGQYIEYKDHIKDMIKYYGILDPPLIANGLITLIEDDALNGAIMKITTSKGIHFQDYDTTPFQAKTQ
The experiment in a line: Inhibition of 15-PGDH in IL-1beta-stimulated human A549 cells assessed as increase in PGE2 level after 5 hrs by enzyme immunoassay. The test is classed as cell-based.
Conditions: not given
In outline:
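IL-1β-stimulated A549 cells (RPMI, 10% heat-inactivated FBS, 5% CO₂, 37 °C) exposed to inhibitors at various concentrations for 5 h. PGE₂ in the collected medium quantified by enzyme immunoassay.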
Take `O=C1N=C(O)S/C1=C\c1ccc(OCCc2ccccc2)c(Cl)c1`: the inhibition entry is “Dose-dependent effect”. As for `O=C1N=C(O)S/C1=C\c1ccc(OCc2ccccc2)c(Cl)c1`, the inhibition result is “Dose-dependent effect”.

`O=C1N=C(O)S/C1=C\c1ccc(OCCCc2ccccc2)c(Cl)c1`: the inhibition entry is “Dose-dependent effect”. In the case of `O=C1N=C(O)S/C1=C\c1ccc(OCCCCc2ccccc2)c(Cl)c1`, the inhibition result is “Dose-dependent effect”.

The next test has as its target T1, 15-hydroxyprostaglandin dehydrogenase [NAD(+)] (Homo sapiens). Briefly: Inhibition of 15-PGDH in IL-1beta-stimulated human A549 cells assessed as increase in PGE2 level at 5 uM after 12 hrs by enzyme immunoassay relative to control.
Conditions: not given
With `O=C1N=C(O)S/C1=C\c1ccc(OCCc2ccccc2)c(Cl)c1`, the fold change (FC) is 5.

Another test addresses T2, 15-hydroxyprostaglandin dehydrogenase [NAD(+)] (Homo sapiens, UniProt P15428).
T2 sequence (P15428 whole entry): T1 sequence (whole entry)
Briefly: Inhibition of human GST-fused 15-PGDH expressed in Escherichia coli BL21 using PGE2 as substrate assessed as formation of NADH by fluorescence spectrophotometric analysis.
Conditions: not given
In outline: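 GST-tagged 15-PGDH from pGEX-2T in E. coli BL-21 LysS, IPTG-induced 12 h at 25 °C, glutathione-Sepharose purified. Triplicates per concentration; IC50 derived.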
On to `O=C1NC(=O)/C(=C/c2ccc(OC(=O)c3cccs3)c(Cl)c2)S1`, for which the IC50 stood at 264 nM. For the compound `O=C1NC(=O)/C(=C/c2ccc(Oc3cccc([N+](=O)[O-])c3)c(Cl)c2)S1`, the IC50 stood at 100 nM. On to `O=C1NC(=O)/C(=C/c2ccc(OCC3CCC3)c(Cl)c2)S1`, for which the IC50 was 9 nM. Consider `CC(C)OCCOc1ccc(/C=C2\SC(=O)NC2=O)c(Cl)c1`, for which the concentration for half-maximal inhibition (IC50) turned out to be 1050 nM.

Consider `CCc1ccc(CCOc2ccc(/C=C3\SC(=O)NC3=O)cc2Cl)nc1`, for which the IC50 turned out to be 2080 nM. On the same count and under the same terms, as for `O=C1NC(=O)/C(=C/c2ccc(OCc3ccc4c(c3)OCO4)c(Cl)c2)S1`, the figure is 193 nM; as for `Cc1ncsc1CCOc1ccc(/C=C2\SC(=O)NC2=O)cc1Cl`, 5170 nM. As to `O=C1NC(=O)/C(=C/c2ccc(Oc3cccc4c3CCCC4=O)c(Cl)c2)S1`, the concentration for half-maximal inhibition (IC50) is 71 nM. In the case of `O=C1NC(=O)/C(=C/c2ccc(OCc3ccc([N+](=O)[O-])cc3)c(Cl)c2)S1`, the IC50 was found to be 930 nM.

As to `C=C(C)C1CCC(COc2ccc(/C=C3\SC(=O)NC3=O)cc2Cl)CC1` (stereo unspecified), the IC50 was 75 nM. Same read-out and setting: the value for `O=C1NC(=O)/C(=C/c2ccc(OCCCCc3ccccc3)cc2Cl)S1` was 81 nM. As to `O=C1NC(=O)/C(=C/c2ccc(OCCOC3CCCCC3)cc2Cl)S1`, the IC50 turned out to be 211 nM. Take `CC(Oc1ccc(/C=C2\SC(=O)NC2=O)cc1Cl)C1CC1` (stereo unspecified): the IC50 was determined as 132 nM. In the case of `O=C1NC(=O)/C(=C/c2ccc(OCC3CCCC3)c(Cl)c2)S1`, the IC50 came to 11 nM. Turning to `O=C1NC(=O)/C(=C/c2ccc(Oc3cccc(/C=C/[N+](=O)[O-])c3)c(Cl)c2)S1`, the IC50 was 59 nM. On to `O=C1N=C(O)S/C1=C\c1ccc(OCCC2CCCCC2)cc1Cl`, for which the IC50 is 13 nM.

As to `O=C1NC(=O)/C(=C/c2ccc(OCCc3ccccn3)c(Cl)c2)S1`, the IC50 is 4440 nM.

In the case of `O=C1NC(=O)/C(=C/c2ccc(OCCOC3CCCCC3)c(Cl)c2)S1`, the IC50 came to 20 nM. In the case of `O=C1NC(=O)/C(=C/c2ccc(OCC3CC4CCC3C4)c(Cl)c2)S1` (stereo unspecified), the IC50 was determined as 165 nM.

Regarding `O=C1NC(=O)/C(=C/c2ccc(OCCc3ccc([N+](=O)[O-])o3)c(Cl)c2)S1`, the IC50 is 123 nM. Still for that read-out and setting: as for `O=C1NC(=O)/C(=C/c2ccc(OCCC3CCCC3)cc2Cl)S1`, the figure is 42 nM; as for `O=C1NC(=O)/C(=C/c2ccc(OCc3ccc([N+](=O)[O-])cc3)cc2Cl)S1`, 4540 nM.

For the next test, the target named is T1, 15-hydroxyprostaglandin dehydrogenase [NAD(+)] (Homo sapiens). Briefly: Inhibition of 15-PGDH in IL-1beta-stimulated human A549 cells assessed as increase in PGE2 level at 5 uM after 5 hrs by enzyme immunoassay relative to control. The test is classed as cell-based. The conditions noted are these: in the assay text read “after 12 hrs” for “after 5 hrs”. In outline: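 A549 cells seeded at 5×10^5 per well, incubated overnight in RPMI with FBS and antibiotic at 37 °C, 5% CO₂, then treated with inhibitor at 5 μM. Medium collected (text gives 5 h in one passage, 12 h in methods). PGE₂ measured by kit enzyme immunoassay and compared with untreated control. Three independent experiments.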
For `O=C1N=C(O)S/C1=C\c1ccc(OCc2ccccc2)c(Cl)c1`, the inhibition entry is “Active”.

On to `O=C1N=C(O)S/C1=C\c1ccc(OCCCc2ccccc2)c(Cl)c1`, for which the inhibition result is “Active”. Still for that read-out and setting: as for `O=C1N=C(O)S/C1=C\c1ccc(OCCCCc2ccccc2)c(Cl)c1`, the entry is “Active”.

The subject of another test is HaCaT. The experiment in a line: Wound healing activity in scratch made human HaCaT cells at 5 uM after 48 hrs by inverted microscopic analysis relative to control. The test is classed as functional, cell-based.
Conditions: not given
In outline: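 HaCaT cells plated at ca. 5×10^5 per well in DMEM with 10% FBS and 10 µg/mL mitomycin, 37 °C, 5% CO₂, grown to ca. 80% confluence. Monolayer scratched with a 200 µL pipette tip, then incubated with 5 µM test agent; 1 ng TGF-β1 as positive control. Wound width imaged by inverted microscope at wounding and after 48 h, compared with untreated control.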
As to `O=C1N=C(O)S/C1=C\c1ccc(OCCc2ccccc2)c(Cl)c1`, the result was Active.
